pIC50: −log10 of the molar value. The source made the active and inactive calls. The calls are words filed in the database; no cut-off is given here.
What was measured:
[1] = tested on: MDA-MB-453; assay: Cell cycle arrest in human MDA-MB-453 cells assessed as accumulation at sub-G1 phase at 2 times IC50 after 24 hrs using propidium iodide staining by flow cytometry; format: functional, cell-based
Outline: (§1)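 Cells were seeded at 3 × 10⁵ per well and treated or left untreated for 24 h. They were trypsinized and fixed overnight in ice-cold 70% ethanol at -20°C, then washed in PBS. RNase was applied at 37°C for 30 min, followed by propidium iodide for at least 30 min. DNA content and cell-cycle distribution were measured by FACScan flow cytometry on at least 10,000 cells per sample.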

[2] = tested on: MDA-MB-453; assay: Antiproliferative activity against human MDA-MB-453 cells assessed as cell survival after 72 hrs by MTT assay; format: functional, cell-based; settings: MDA-MB-453, 72 h
Outline: (§2)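 Monolayer cultures in RPMI-1640 with L-glutamine (3 mM), 10% heat-inactivated FBS, 25 mM Hepes, pH 7.2, and extra glucose (1.11 g/L), at 37°C and 5% CO2. Seeding was 7000 cells/well for MDA-MB-361 and 3000 cells/well for MDA-MB-453. After 24 h, five two-fold dilutions were added for 72 h. MTT readout (Ohno–Abe modification). IC50 was read from the survival-versus-concentration curve; mean ± SD of three independent experiments.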

[3] = tested on: MS-1; assay: Antiangiogenic activity in mouse MS1 cells assessed as inhibition tube-like structure formation at 3 uM after 12 hrs by microscopy
[4] = tested on: MDA-MB-361; assay: Antiproliferative activity against human MDA-MB-361 cells assessed as cell survival after 72 hrs by MTT assay; format: functional, cell-based; settings: MDA-MB-361, 72 h; outline: as §2
[5] = tested on: MS-1; assay: Antiangiogenic activity in mouse MS1 cells assessed as inhibition tube-like structure formation at 30 uM after 12 hrs by microscopy; format: functional, cell-based
[6] = tested on: MS-1; assay: Antiangiogenic activity in mouse MS1 cells assessed as inhibition tube-like structure formation at 3 uM after 12 hrs by microscopy; format: functional, cell-based
[7] = tested on: MDA-MB-361; assay: Cell cycle arrest in human MDA-MB-361 cells assessed as accumulation at sub-G1 phase at 2 times IC50 after 24 hrs using propidium iodide staining by flow cytometry (Rvb =2.21 %); format: functional; outline: as §1
[8] = tested on: MDA-MB-361; assay: Cell cycle arrest in human MDA-MB-361 cells assessed as accumulation at S phase at 2 times IC50 after 24 hrs using propidium iodide staining by flow cytometry (Rvb =15.72 %); format: functional; outline: as §1
[9] = tested on: MDA-MB-361; assay: Cell cycle arrest in human MDA-MB-361 cells assessed as accumulation at G1 phase at 2 times IC50 after 24 hrs using propidium iodide staining by flow cytometry (Rvb =64.36 %); format: functional; outline: as §1
[10] = tested on: MDA-MB-361; assay: Cell cycle arrest in human MDA-MB-361 cells assessed as accumulation at G2/M phase at 2 times IC50 after 24 hrs using propidium iodide staining by flow cytometry (reference value: 14.15 %); format: functional; outline: as §1
[11] = tested on: MS-1; assay: Antiangiogenic activity in mouse MS1 cells assessed as inhibition tube-like structure formation at 10 uM after 12 hrs by microscopy
[12] = tested on: MS-1; assay: Antiangiogenic activity in mouse MS1 cells assessed as inhibition tube-like structure formation at 10 uM after 12 hrs by microscopy; format: functional, cell-based

CCOC(=O)c1c[nH]nc1N/C=C1\C(=O)N(c2ccccc2)N=C1c1ccccc1
Activity [1]: Active | pIC50 [2]: 4.71 | Activity [3]: inactive | pIC50 [4]: 4.61

O=C1NN=C(c2ccccc2)/C1=C/Nc1cc[nH]n1
pIC50 [2]: 4.13 | Activity [5]: inactive | pIC50 [4]: 4.02

O=C(O)[C@@H](Cc1ccccc1)N/C=C1\C(=O)N(c2ccccc2)N=C1c1ccccc1
Activity [1]: Active | pIC50 [2]: 5.02 | Activity [3]: inactive | pIC50 [4]: 4.93

O=C1/C(=C\Nc2cc(-c3ccccc3)[nH]n2)C(c2ccccc2)=NN1c1ccccc1
Activity [1]: Active | pIC50 [2]: 5.06 | Activity [6]: Active | pIC50 [4]: 4.91

Cc1cc(N/C=C2\C(=O)N(c3ccccc3)N=C2c2ccccc2)n[nH]1
Activity [1]: Active | pIC50 [2]: 4.99 | Activity [7]: 19.43% | Activity [8]: 11.64% | Activity [9]: 46.79% | Activity [6]: Active | Activity [10]: 14.12% | pIC50 [4]: 5.00

Cc1cc(N/C=C2\C(=O)NN=C2c2ccccc2)n[nH]1
pIC50 [2]: 4.03 | Activity [5]: Active | pIC50 [4]: 4.02

O=C1NN=C(c2ccccc2)/C1=C/N[C@@H](Cc1ccccc1)C(=O)O
pIC50 [2]: 4.02 | Activity [11]: inactive | pIC50 [4]: 4.17

O=C(O)[C@H](Cc1c[nH]cn1)N/C=C1\C(=O)N(c2ccccc2)N=C1c1ccccc1
Activity [1]: Active | pIC50 [2]: 4.15 | Activity [5]: inactive | pIC50 [4]: 4.06

O=C1NN=C(c2ccccc2)/C1=C/N[C@@H](Cc1c[nH]c2ccccc12)C(=O)O
pIC50 [2]: 4.38 | Activity [5]: Active | pIC50 [4]: 4.03

O=C(O)[C@H](Cc1ccccc1)N/C=C1\C(=O)N(c2ccccc2)N=C1c1ccccc1
Activity [1]: Active | pIC50 [2]: 4.98 | Activity [6]: Active | pIC50 [4]: 4.94

CSC[C@H](N/C=C1\C(=O)N(c2ccccc2)N=C1c1ccccc1)C(=O)O
Activity [1]: Active | pIC50 [2]: 5.02 | Activity [3]: inactive | pIC50 [4]: 4.85

O=C1NN=C(c2ccccc2)/C1=C/N[C@@H](Cc1ccc(O)cc1)C(=O)O
pIC50 [2]: 4.53 | Activity [11]: inactive | pIC50 [4]: 4.21

O=C1NN=C(c2ccccc2)/C1=C/N[C@@H](CO)C(=O)O
pIC50 [2]: 4.63 | Activity [5]: Active | pIC50 [4]: 3.98

CSC[C@H](N/C=C1\C(=O)NN=C1c1ccccc1)C(=O)O
pIC50 [2]: 3.98 | Activity [5]: Active | pIC50 [4]: 4.01

O=C(O)[C@H](Cc1ccc(O)cc1)N/C=C1\C(=O)N(c2ccccc2)N=C1c1ccccc1
Activity [1]: Active | pIC50 [2]: 4.96 | Activity [3]: inactive | pIC50 [4]: 4.61

O=C(O)[C@H](Cc1c[nH]c2ccccc12)N/C=C1\C(=O)N(c2ccccc2)N=C1c1ccccc1
Activity [1]: Active | pIC50 [2]: 5.01 | Activity [11]: inactive | pIC50 [4]: 4.47

O=C1NN=C(c2ccccc2)/C1=C/Nc1cc(-c2ccco2)[nH]n1
pIC50 [2]: 4.68 | Activity [11]: inactive | pIC50 [4]: 4.20

O=C1NN=C(c2ccccc2)/C1=C/Nc1cc(-c2ccccc2)[nH]n1
pIC50 [2]: 4.94 | Activity [11]: inactive | pIC50 [4]: 4.37

O=C(O)[C@H](CO)N/C=C1\C(=O)N(c2ccccc2)N=C1c1ccccc1
Activity [1]: Active | pIC50 [2]: 4.31 | Activity [11]: inactive | pIC50 [4]: 4.28

O=C1/C(=C\Nc2cc[nH]n2)C(c2ccccc2)=NN1c1ccccc1
Activity [1]: Active | pIC50 [2]: 4.46 | Activity [12]: Active | Activity [7]: 21.55% | Activity [8]: 7.81% | Activity [9]: 47.94% | Activity [10]: 15.58% | pIC50 [4]: 4.29

CSCC[C@H](N/C=C1\C(=O)NN=C1c1ccccc1)C(=O)O
pIC50 [2]: 4.38 | Activity [5]: Active | pIC50 [4]: 3.98

O=C1NN=C(c2ccccc2)/C1=C/N[C@@H](Cc1c[nH]cn1)C(=O)O
pIC50 [2]: 4.13 | Activity [5]: Active | pIC50 [4]: 3.95

O=C1/C(=C\Nc2cc(-c3ccco3)[nH]n2)C(c2ccccc2)=NN1c1ccccc1
Activity [1]: Active | pIC50 [2]: 4.91 | Activity [7]: 21.95% | Activity [8]: 7.33% | Activity [9]: 51.38% | Activity [6]: Active | Activity [10]: 13.9% | pIC50 [4]: 4.87

CSCC[C@H](N/C=C1\C(=O)N(c2ccccc2)N=C1c1ccccc1)C(=O)O
Activity [1]: Active | pIC50 [2]: 5.03 | Activity [3]: inactive | pIC50 [4]: 4.90

CCOC(=O)c1c[nH]nc1N/C=C1\C(=O)NN=C1c1ccccc1
pIC50 [2]: 4.13 | Activity [3]: inactive | pIC50 [4]: 3.92

From ChEMBL document CHEMBL1806417, “Antiproliferative activity and QSAR studies of a series of new 4-aminomethylidene derivatives of some pyrazol-5-ones” (Bioorg Med Chem Lett, 2011)
